Series [1] relates to Cellular tumor antigen p53 (Homo sapiens), P04637 [Y220C]. The experiment in a line: Induction of p53Y220C mutant acetylation in human NUGC-3 cells expressing p300/CBP assessed as increase in p53 acetylation at lysine 382 residue at 1 to 10 uM incubated for 24 hrs by western blot analysis. The format is cell-based. The following applies: dose 1-10 µM. In a few lines:
(§1)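 BxPC3 or NUGC-3 cells, which endogenously carry p53Y220C, were dosed at 1, 3 or 10 μM (or DMSO) for 24 h. Lysates were immunoblotted for p53 and p53 K382ac, with vinculin loading control. Blots are representative of two independent experiments.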
For orientation: Immunoblotting shows a protein as a band on a membrane.

Series [2] is described as follows: Cytotoxicity against human U2OS cells harboring wild type p53 assessed as inhibition of cell growth at 10 uM incubated for 72 hrs by WST-8 assay. In kind it is toxicity, cell-based. Put shortly:
(§2)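 U2OS (WT p53) or normal prostate PNT2 cells were treated for 72 h at the indicated concentrations. Viability is mean ± SD of technical triplicates from two biological experiments.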
(Formazan colour is commonly taken as a measure of viable cells.)

The test system of series [3] is NCI-H1299. The experiment in a line: Antiproliferative activity against human NCI-H1299 cells expressing p53Y220C mutant and transfected with p300 siRNA assessed as reduction in cell viability at 0.47 to 15 uM incubated for 3 days by WST-8 assay. The following applies: dose 0.47-15 µM, time 3.0 day. The format is functional, cell-based. In a few lines:
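NCI-H1299 p53Y220C cells were first transfected with p300 siRNA for 72 h, then exposed to compound across the concentration series for 72 h. Viability is mean ± SD from three independent experiments.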

For the next series, the system named is NUGC-3. The experiment in a line: Antiproliferative activity against human NUGC-3 cells harboring p53Y220C mutant assessed as inhibition of cell growth incubated for 72 hrs by WST-8 assay. In kind it is functional. Put shortly: (§3)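 BxPC3 or NUGC-3 cells were treated with DMSO or compound over a concentration range for 72 h before the viability read-out. Values are mean ± SD of technical triplicates from three biological experiments.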

Series [4] has as its system NCI-H1299. In words: Antiproliferative activity against p53-null human NCI-H1299 cells assessed as reduction in cell viability at 0.47 to 15 uM incubated for 3 days by WST-8 assay. In kind it is functional, cell-based. The following applies: dose 0.47-15 µM, time 3.0 day. In a few lines:
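p53-null NCI-H1299 cells were exposed to compound across the concentration series for 72 h before the viability read-out. Data are mean ± SD from three independent experiments.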

Series [5] relates to Cellular tumor antigen p53 (Homo sapiens), P04637 [Y220C]. In words: Stabilization of FLAG-tagged p53Y220C mutant (unknown origin) expressed in human NCI-H1299 cells assessed as upregulation of p21 mRNA expression at 3 uM incubated for 24 hrs by RT-qPCR analysis. The format is cell-based. In a few lines: (§4)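 NCI-H1299 p53Y220C cells were treated with 3 μM or DMSO for 24 h, followed by RT-qPCR of p53 target genes. Each transcript was normalized to GAPDH, then expressed relative to the DMSO control. Values are mean ± SD from three independent experiments.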
In general terms: Quantitative PCR measures a nucleic acid by following its amplification.

Series [6] shares this test system. The experiment in a line: Induction of p53Y220C mutant acetylation in human BXPC-3 cells expressing p300/CBP assessed as increase in p53 acetylation at lysine 382 residue at 1 to 10 uM incubated for 24 hrs by western blot analysis. The format is cell-based. The following applies: dose 1-10 µM. Put shortly:
as §1

The test system of a further series is U2OS. In words: Cytotoxicity against human U2OS cells harboring wild type p53 assessed as inhibition of cell growth incubated for 72 hrs by WST-8 assay. In kind it is toxicity, cell-based. In a few lines:
as §2

For the next series, the system named is PNT2. In words: Cytotoxicity against human PNT2 cells assessed as inhibition of cell growth incubated for 72 hrs by WST-8 assay. The following applies: pnt2, 72 h. In kind it is toxicity, cell-based. Put shortly:
as §2

The subject of series [7] is Cellular tumor antigen p53 (Homo sapiens), P04637 [Y220C]. The experiment in a line: Stabilization of FLAG-tagged p53Y220C mutant (unknown origin) expressed in human NCI-H1299 cells assessed as upregulation of GADD45A mRNA expression at 3 uM incubated for 24 hrs by RT-qPCR analysis. In kind it is cell-based. In a few lines: as §4
The next series concerns BXPC-3. In words: Antiproliferative activity against human BXPC-3 cells harboring p53Y220C mutant assessed as inhibition of cell growth incubated for 72 hrs by WST-8 assay. The format is functional. Put shortly:
as §3

Series [8] concerns NCI-H1299. In words: Antiproliferative activity against human NCI-H1299 cells expressing p53Y220C mutant assessed as reduction in cell viability incubated for 3 days by WST-8 assay. In kind it is functional. The following applies: NCI-H1299, 72 h, time 3 day. Put shortly: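 NCI-H1299 p53Y220C cells were exposed to compound over a concentration range for 72 h, in some runs after 72 h of control or p300 siRNA, before the viability read-out. Values are mean ± SD of three independent experiments.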

Series [9] can be described thus: Cytotoxicity against human PNT2 cells assessed as inhibition of cell growth at 10 uM incubated for 72 hrs by WST-8 assay. The format is toxicity, cell-based. Put shortly:
as §2

The test system of series [10] is Cellular tumor antigen p53 (Homo sapiens), P04637 [Y220C]. In words: Stabilization of FLAG-tagged p53Y220C mutant (unknown origin) expressed in human NCI-H1299 cells assessed as downregulation of E2F1 mRNA expression at 3 uM incubated for 24 hrs by RT-qPCR analysis. In kind it is cell-based. Put shortly: as §4
Series [11] has the same test system. The experiment in a line: Induction of FLAG-tagged p53Y220C mutant acetylation (unknown origin) expressed in human NCI-H1299 cells assessed as increase in p53 acetylation at lysine 382 residue at 10 uM incubated for 24 hrs by western blot analysis relative to control. In kind it is cell-based. In a few lines:
(§5)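 NCI-H1299 (p53Y220C) cells were treated at 0.1–10 μM (0.1, 0.3, 1, 3 or 10 μM) for 24 h. Lysates were Western blotted for p53 and p53K382ac, with vinculin as loading control. p53K382ac was normalised to total p53Y220C and quantified from two or three independent experiments.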

Series [12] concerns CREB-binding protein/Histone acetyltransferase p300/Cellular tumor antigen p53 (Homo sapiens), P04637+Q09472+Q92793 [Y220C]. In words: Induction of interaction between FLAG-tagged p53Y220C mutant (unknown origin) and p300/CBP expressed in human NCI-H1299 cells assessed as ternary complex formation at 10 uM incubated for 24 hrs by co-immunoprecipitation analysis. In kind it is cell-based. Put shortly:
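NCI-H1299 p53-null and p53Y220C cells were treated with DMSO or compound at 10 μM for 24 h. p53-FLAG pull-down was followed by Western blotting for associated p300. Representative of two independent experiments.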

In series [13] the test system is Cellular tumor antigen p53 (Homo sapiens), P04637 [Y220C]. In words: Stabilization of p53Y220C mutant (unknown origin) assessed as increase in melting temperature at 250 uM by […].
The subject of series [14] is CREB-binding protein/Histone acetyltransferase p300/Cellular tumor antigen p53 (Homo sapiens), P04637+Q09472+Q92793 [Y220C]. The experiment in a line: AceTAC activity at FLAG-tagged p53Y220C mutant (unknown origin ) expressed in human NCI-H1299 cells expressing p300/CBP assessed as increase in p53 acetylation at lysine 382 residue at 1 uM incubated for 24 hrs by western blot analysis. In kind it is cell-based. In a few lines: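 NCI-H1299 cells stably expressing p53Y220C, treated 24 h at 1 or 10 μM. Lysates were Western blotted for total p53 and p53 K382ac, with vinculin as loading control. Blots are representative of at least two independent experiments.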

The test system is the same in series [15]. In words: AceTAC activity at FLAG-tagged p53Y220C mutant (unknown origin) expressed in human NCI-H1299 cells expressing p300/CBP assessed as increase in p53 acetylation at lysine 382 residue at 10 uM incubated for 24 hrs by western blot analysis relative to control. The format is cell-based. In a few lines: as §5

Active and inactive are the calls of the source. The calls are words filed in the database; no cut-off is given here. Where only a bound is given, the exact number is not on record here.

For the molecule `CCn1c2ccc(CNC)cc2c2ccc(-c3cc(C)cs3)cc21`, the result (in [1]; in the series with NCI-H1299 [4]; in series [6]; in series [10]; in series [12]) was inactive. The inhibition at 72 h, 10 µM in series [2] was 30%; in [9], ~30%. Besides, the result (with NCI-H1299 [3]; in [5]; in series [7]) was Active. For the same molecule, the GI50 is 10.1 µM in the series on NUGC-3; > 10 µM in the series on U2OS; > 10 µM in the series with PNT2; 14 µM with BXPC-3; 16 µM in the series with NCI-H1299 [8]. Moreover, the Activity in series [11] was 26%. The thermal shift (ΔTm) in [13] turned out to be 3.7 °C.
For `CCn1c2ccc(CNCCOCCOCCOCCOCCC(=O)NCCOc3ccc(CCc4nc5cc(-c6c(C)noc6C)ccc5n4CCN4CCOCC4)cc3F)cc2c2ccc(-c3cc(C)cs3)cc21`, in [14], the outcome was Active. Further, the Activity in [15] amounted to 198%. The GI50 in the series on NCI-H1299 [8] was 4 µM.
The like results for `CCn1c2ccc(CNCCCCCCC(=O)NCCOc3ccc(CCc4nc5cc(-c6c(C)noc6C)ccc5n4CCN4CCOCC4)cc3F)cc2c2ccc(-c3cc(C)cs3)cc21` were, in that order, “Active”, 219% and 4 µM.
The like results for `CCn1c2ccc(CNCCCCCC(=O)NCCOc3ccc(CCc4nc5cc(-c6c(C)noc6C)ccc5n4CCN4CCOCC4)cc3F)cc2c2ccc(-c3cc(C)cs3)cc21` were, in that order, “Active”, 176% and 4 µM.
The like results for `CCn1c2ccc(CNCCCC(=O)NCCOc3ccc(CCc4nc5cc(-c6c(C)noc6C)ccc5n4CCN4CCOCC4)cc3F)cc2c2ccc(-c3cc(C)cs3)cc21` were, in that order, “Active”, 195% and 4 µM.
Regarding `CCn1c2ccc(CNCCCCCCCC(=O)NCCOc3ccc(CCc4nc5cc(-c6c(C)noc6C)ccc5n4CCN4CCOCC4)cc3F)cc2c2ccc(-c3cc(C)cs3)cc21`, the result in [14] was Active. Moreover, the Activity in series [15] worked out at 196%. Moreover, in the series on NCI-H1299 [8], the GI50 stood at 4 µM.
The like results for `CCn1c2ccc(CNCCOCCOCCOCCOCCOCCC(=O)NCCOc3ccc(CCc4nc5cc(-c6c(C)noc6C)ccc5n4CCN4CCOCC4)cc3F)cc2c2ccc(-c3cc(C)cs3)cc21` were, in that order, “Active”, 184% and 5 µM.
As for `CCn1c2ccc(CNCCOCCC(=O)NCCOc3ccc(CCc4nc5cc(-c6c(C)noc6C)ccc5n4CCN4CCOCC4)cc3F)cc2c2ccc(-c3cc(C)cs3)cc21`, the outcome in series [14] was Active. Further, the Activity in series [15] is 186%. Further, in the series on NCI-H1299 [8], the GI50 was determined as 4 µM.

For orientation: inhibition means the share of the control response that was lost under treatment. As usually defined, the GI50 is the concentration that inhibits growth by half. A word on the ΔTm: it is the change in melting temperature against a reference sample.

These data come from ChEMBL document CHEMBL5614410, “Design, Synthesis, and Evaluation of p53Y220C Acetylation Targeting Chimeras (AceTACs)” (J Med Chem, 2024).
